Columns and labels:
GPER [1] = target: T1, GPER (Homo sapiens, UniProt Q99527); assay: Dissociation rate of [3H] 2-ME binding in GPER-transduced Sf9 cells; conditions: corresponding to Koff
Summary of the method: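 Particulate fraction (1000 × g then 20 000 × g spins) from Sf9 cells 48 h after human GPER baculovirus infection. Incubated with 2 nM [³H]2-ME for 120 min at 15°C, then diluted tenfold with ice-cold binding buffer (50 mM Tris-HCl pH 7.4). Bound radioactivity was sampled from 5 to 120 s by vacuum filtration through cellulose nitrate and scintillation counting. Nonspecific binding was taken with 100 nM unlabelled 2-ME. Mean ± SD, n = 4.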

ERK phosphorylation = ERK phosphorylation in wild-type Sf9 cells; type: cell-based, Spodoptera frugiperda; conditions: wild-type (non-transfected) Sf9 cells, data not shown
GPER [2] = target: T1, GPER; assay: [3H] 2-ME competition binding in GPER-transduced Sf9 cell particulate fractions
[3] = tested on: GPER‐transduced Sf9 cells; assay: EdU incorporation proliferation assay in GPER-transduced Sf9 cells; type: cell-based; conditions: Spodoptera frugiperda, read-out: Cell proliferation IC50
GPER [4] = target: T1, GPER; assay: Guanine nucleotide sensitivity of [3H] 2-ME high-affinity binding; conditions: GppNHp 100 μM, 5 mM Mg++, n = 3
Summary of the method: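 Sf9 particulate fraction expressing baculovirus-delivered GPER, incubated with [³H]2-ME (0.5–2 nM) with or without 100 μM GppNHp. Mg⁺⁺ was 5 mM to favour the high-affinity agonist state. Binding was in Tris-HCl pH 7.4 buffer with BSA, 120 min at 15°C. Reactions were stopped with ice-cold buffer, filtered and scintillation counted. Specific binding is total minus binding with 100 nM cold 2-ME added 12 min before radioligand.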

T1 sequence (Q99527 whole entry, species assumed): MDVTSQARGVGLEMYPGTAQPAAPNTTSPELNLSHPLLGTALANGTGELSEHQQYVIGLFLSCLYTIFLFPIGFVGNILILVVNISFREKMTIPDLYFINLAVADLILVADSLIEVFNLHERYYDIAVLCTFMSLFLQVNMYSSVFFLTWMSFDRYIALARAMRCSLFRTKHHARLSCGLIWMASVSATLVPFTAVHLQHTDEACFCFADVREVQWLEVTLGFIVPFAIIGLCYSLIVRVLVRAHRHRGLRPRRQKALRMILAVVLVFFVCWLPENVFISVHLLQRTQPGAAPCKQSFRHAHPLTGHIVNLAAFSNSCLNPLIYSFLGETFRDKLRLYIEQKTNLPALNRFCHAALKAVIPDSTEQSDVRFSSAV

Compound	Inhibition of ERK phosphorylation in wild-type Sf9 cells (ERK phosphorylation)	Ki (GPER [2]) [nM]	IC50 [3] [nM]	other results
[^3H] 2‐methoxyestradiol	–	–	–	Dissociation half-life (GPER [1]): 21 s
CC(=O)c1ccc2c(c1)[C@@H]1C=CC[C@@H]1[C@H](c1cc3c(cc1Br)OCO3)N2 (relative stereo) [G1, 1‐[(3aS,4R,9bR‐rel)‐4‐(6‐bromo‐1,3‐benzodioxol‐5‐yl)‐3a,4,5,9b‐tetrahydro‐[^3H]‐cyclopenta[c]quinolin‐8‐yl]‐ethanone]	did not inhibit	–	–	–
COc1cc2c(cc1O)CC[C@@H]1[C@@H]2CC[C@]2(C)[C@@H](O)CC[C@@H]12 [2‐ME, 2‐Methoxyestradiol]	did not inhibit	1.5	0.026	–
C[C@]12CCC(=O)C=C1CC[C@@H]1[C@@H]2[C@@H](O)C[C@]2(C=O)[C@@H](C(=O)CO)CC[C@@H]12 [Aldosterone]	did not inhibit	24	0.104	–
Nc1nc2c(ncn2[C@@H]2O[C@H](COP(=O)(O)OP(=O)(O)NP(=O)(O)O)[C@@H](O)[C@H]2O)c(=O)[nH]1 [GppNHp]	–	–	–	Reduction of high-affinity [3H] 2-ME binding (GPER [4]; [3H] 2-ME 0.5 nM): 46 ± 23%; Reduction of high-affinity [3H] 2-ME binding (GPER [4]; [3H] 2-ME 1 nM): 19 ± 7%; Reduction of high-affinity [3H] 2-ME binding (GPER [4]; [3H] 2-ME 2 nM): 53 ± 24
C[C@]12CC[C@@H]3c4ccc(O)cc4CC[C@H]3[C@@H]1CC[C@@H]2O [E2, Estradiol]	did not inhibit	–	–	–
